Results from ChEMBL document CHEMBL3593166, “Hybrid chemistry. Part 4: Discovery of etravirine-VRX-480773 hybrids as potent HIV-1 non-nucleoside reverse transcriptase inhibitors” (Bioorg Med Chem, 2015).
Calls of active or inactive are those of the source. The calls are words filed in the database; no cut-off is given here.

Legend:
[1] = test system: Human immunodeficiency virus 1; assay: Antiviral activity against HIV1 3B infected in human MT4 cells assessed as inhibition of virus-induced cytopathicity incubated for 4 days by MTT method; type: functional, organism-based; conditions: Human immunodeficiency virus 1, 3B, MT4, 96 h
Outline: (§1)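 Virus stocks titrated in MT-4 cells as CCID50. MT-4 cells at 1 × 10^5 cells/mL infected at MOI 0.02 (HIV-1 IIIB or HIV-2 ROD), then plated immediately over serial compound dilutions (DMSO stocks, 50 mM or higher). After 4 days at 37 °C, viable cells counted by MTT. EC50 from means of at least three separate experiments.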

[2] = Selectivity index, ratio of CC50 for human MT4 cells to EC50 for HIV1 3B infected in human MT4 cells; type: toxicity, cell-based; conditions: HIV1 3B infected MT4 cells, read-out: Ratio CC50/EC50
Outline: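 SI calculated as CC50 in uninfected MT-4 cells divided by EC50 against WT HIV-1 IIIB. Both come from the 4-day MTT assays at 37 °C; infection was at MOI 0.02 with cells at 1 × 10^5 cells/mL.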

[3] = test system: Human immunodeficiency virus 2; assay: Antiviral activity against HIV2 ROD infected in human MT4 cells assessed as inhibition of virus-induced cytopathicity incubated for 4 days by MTT method; type: functional, organism-based; conditions: Human immunodeficiency virus 2, ISOLATE ROD, MT4, 96 h; outline: as §1
[4] = test system: Human immunodeficiency virus 1; assay: Antiviral activity against HIV1 RES056 expressing reverse transcriptase K103N + Y181C mutant infected in human MT4 cells assessed as inhibition of virus-induced cytopathicity incubated for 4 days by MTT method; type: functional, organism-based; conditions: Human immunodeficiency virus 1, RES056, MT4, 96 h
Outline: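 Serial compound dilutions in MT-4 cells (1 × 10^5 cells/mL) infected at MOI 0.02 with K103N+Y181C double-mutant HIV-1. Cells added to compound right after infection and incubated 4 days at 37 °C. Viable cells counted by MTT and EC50 derived. Cytotoxicity run in parallel on uninfected cells. Values are the mean of at least three experiments.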

[5] = Cytotoxicity against human MT4 cells assessed as reduction in cell viability incubated for 4 days MTT method; type: cell-based
Outline: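 Uninfected MT-4 cells at 1 × 10^5 cells/mL exposed to serial compound dilutions (DMSO stocks, 50 mM or higher) in parallel with the antiviral test. Viability read by MTT after 4 days at 37 °C. CC50 is the concentration lowering viability by 50%. Values are means of at least three experiments.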

[6] = target: Human immunodeficiency virus type 1 reverse transcriptase (Human immunodeficiency virus 1, UniProt Q72547); assay: Inhibition of HIV1 recombinant wild type reverse transcriptase p66/p51 assessed as reduction in biotin deoxyuridine triphosphate (biotin-dUTP) incorporation using poly(rA)/oligo (dT)16 template and primer by spectrofluorometry
[7] = test system: Human immunodeficiency virus 1; assay: Antiviral activity against HIV1 3B infected in human MT4 cells […] at 100 fold antiviral EC50 level added 3 to 5 hrs post infection and measured 31 hrs post infection by p24 enzyme-linked immunosorbent assay; type: functional, organism-based
Outline: (§2)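 MT-4 cells infected with WT HIV-1 at m.o.i. 0.5; after 1 h adsorption, seeded at 45,000 cells/well, 37°C. Compounds added at 0, 1, 2, 3, 4, 5, 6, 7, 8, 9, 24 or 25 h post-infection. Reference agents at fixed levels (ETV 0.19 µM); hybrids at 100-fold their MT-4/MTT EC50. Virus production measured by p24 ELISA at 31 h post-infection.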

[8] = test system: Human immunodeficiency virus 1; assay: Antiviral activity against HIV1 3B infected in human MT4 cells […] at 0.19 uM added 3 to 5 hrs post infection and measured 31 hrs post infection by p24 enzyme-linked immunosorbent assay; type: functional, organism-based; outline: as §2
[9] = test system: Human immunodeficiency virus 1; assay: Antiviral activity against HIV1 3B infected in human MT4 cells […] added 3 to 5 hrs post infection and measured 31 hrs post infection by p24 enzyme-linked immunosorbent assay; type: functional, organism-based
Outline: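 MT-4 cells infected with WT HIV-1 at m.o.i. 0.5 and allowed 1 h adsorption, then seeded at 45,000 cells/well at 37 °C. Compound added at set times from 0 to 25 h post-infection. Virus production read by p24 ELISA at 31 h post-infection.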

| Structure (SMILES) | EC50 [1] [µM] | selectivity ratio [2] | EC50 [3] [µM] | EC50 [4] [µM] | CC50 at 96 h [5] [µM] | IC50 [6] [µM] | inhibition [7] | inhibition [8] | inhibition [9] |
| --- | --- | --- | --- | --- | --- | --- | --- | --- | --- |
| Cc1cc(C#N)cc(C)c1Oc1ccnc(SCC(=O)Nc2cccc(Cl)c2)n1 | 8 | > 37 | > 294 | > 294 | > 294 |  |  |  |  |
| COc1ccc(NC(=O)CSc2nccc(Oc3c(C)cc(C#N)cc3C)n2)cc1 | 7.3 | ≥ 9 | > 69 | > 69 | ≥ 69 |  |  |  |  |
| Cc1cc(C#N)cc(C)c1Oc1ccnc(SCC(=O)Nc2ccc(Cl)cc2Cl)n1 | 1.2 | > 227 | > 272 | > 272 | > 272 |  |  |  |  |
| Cc1cc(C#N)cc(C)c1Oc1ccnc(SCC(=O)Nc2ccccc2Cl)n1 | 0.24 | > 1220 | > 294 | ≥ 10.9 | > 294 | 0.473 | Active |  |  |
| Cc1cc(C#N)cc(C)c1Oc1ccnc(SCC(=O)Nc2ccc(O)cc2)n1 | 8.3 | 9 | > 71 | > 71 | 71 |  |  |  |  |
| Cc1ccccc1NC(=O)CSc1nccc(Oc2c(C)cc(C#N)cc2C)n1 | 5.9 | > 52 | > 309 | > 309 | > 309 |  |  |  |  |
| Cc1cc(C#N)cc(C)c1Oc1ccnc(SCC(=O)Nc2ccc(F)cc2)n1 | 8 | > 38 | > 306 | > 306 | > 306 |  |  |  |  |
| Cc1cc(C#N)cc(C)c1Oc1ccnc(SCC(=O)Nc2ccc(S(N)(=O)=O)cc2)n1 | 7.9 | > 34 | > 266 | > 266 | > 266 |  |  |  |  |
| Cc1cc(C#N)cc(C)c1Oc1ccnc(SCC(=O)Nc2cc(Cl)cc(Cl)c2)n1 | 10.8 | > 3.7 | > 41 | > 41 | ≥ 41 |  |  |  |  |
| Cc1cc(C#N)cc(C)c1Oc1nc(Nc2ccc(C#N)cc2)nc(N)c1Br [ETRAVIRINE] |  | > 1120 |  |  | > 4.6 |  |  | Active |  |
| Cc1cc(C#N)cc(C)c1Oc1ccnc(SCC(=O)Nc2ccc(Cl)c(Cl)c2)n1 | 5.3 | 17 | > 89 | > 89 | 89 |  |  |  |  |
| Cc1cc(C#N)cc(C)c1Oc1ccnc(SCC(=O)Nc2ccc(Br)cc2)n1 | 1.4 | 17 | > 24 | > 24 | 24 |  |  |  |  |
| Cc1cc(C#N)cc(C)c1Oc1ccnc(SCC(=O)Nc2cccc(F)c2)n1 | 8.1 | > 38 | > 306 | > 306 | > 306 |  |  |  |  |
| Cc1cc(C#N)cc(C)c1Oc1ccnc(SCC(=O)Nc2ccc([N+](=O)[O-])cc2)n1 | 1.4 | > 205 | > 287 | > 287 | > 287 |  |  |  |  |
| Cc1cc(S(N)(=O)=O)ccc1NC(=O)CSc1nccc(Oc2c(C)cc(C#N)cc2C)n1 | 0.81 | 57 | > 46 | > 46 | 46 | 2.77 | Active |  |  |
| Cc1ccnc2c1NC(=O)c1cccnc1N2C1CC1 |  |  |  |  |  |  |  |  | Active |
| Cc1cc(C#N)cc(C)c1Oc1ccnc(SCC(=O)Nc2ccc(Cl)cc2)n1 | 3.9 | > 75 | > 294 | > 294 | > 294 |  |  |  |  |
| Cc1cc(C#N)cc(C)c1Oc1ccnc(SCC(=O)Nc2ccccc2[N+](=O)[O-])n1 | 0.34 | > 844 | > 287 | > 287 | > 287 | 1.17 | Active |  |  |
| Cc1cc(C#N)cc(C)c1Oc1ccnc(SCC(=O)Nc2ccccc2)n1 | > 320 |  | > 320 | > 320 | > 320 |  |  |  |  |
| CC(C)Nc1cccnc1N1CCN(C(=O)c2cc3cc(NS(C)(=O)=O)ccc3[nH]2)CC1 [DELAVIRDINE] |  | > 67 |  | > 44 | > 44 |  |  |  |  |
| Cc1cc(C#N)cc(C)c1Oc1ccnc(SCC(=O)Nc2ccc(C#N)cc2F)n1 | 6 | > 48 | > 288 | > 288 | > 288 |  |  |  |  |
| Cc1cc(C#N)cc(C)c1Oc1ccnc(SCC(=O)Nc2cccc([N+](=O)[O-])c2)n1 | 41 | > 7 | > 287 | > 287 | > 287 |  |  |  |  |
| NS(=O)(=O)c1ccc(NC(=O)CSc2nnc(Br)n2-c2ccc(C3CC3)c3ccccc23)c(Cl)c1 | 0.00014 | 41600 |  | 0.00023 | 5.82 |  |  |  |  |
| Cc1ccc(NC(=O)CSc2nccc(Oc3c(C)cc(C#N)cc3C)n2)cc1 | 5.1 | > 61 | > 309 | > 309 | > 309 |  |  |  |  |
| Cc1cc(C#N)cc(C)c1Oc1ccnc(SCC(=O)Nc2ccc(C#N)cc2)n1 | 4.3 | > 70 | > 301 | > 301 | > 301 |  |  |  |  |
